Test results reported in PMC4887451 (Natural product communications, 2015).
Converted amounts (≈) assume the structure as drawn. One block for each molecule: values may come before it.

What was measured:
Type in all cases: cell-based
[1] = test system: Trypanosoma brucei brucei; experiment: antitrypanosomal Alamar Blue assay on Trypanosoma brucei trypomastigotes
Method in brief: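 Trypomastigote cultures of T. brucei brucei exposed to test compound, with viability read by Alamar Blue. DFMO served as positive control.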

[2] = test system: chloroquine-resistant (W2) Plasmodium falciparum; experiment: antiplasmodial screening by plasmodial LDH activity, W2 strain; settings: for selectivity index (SI), ratio of VERO IC50 to W2 IC50: VERO mammalian cell line
[3] = test system: chloroquine-sensitive (D6) Plasmodium falciparum; experiment: antiplasmodial screening by plasmodial LDH activity, D6 strain; settings: for selectivity index (SI), ratio of VERO IC50 to D6 IC50: VERO mammalian cell line
[4] = test system: Candida glabrata ATCC 90030; experiment: antifungal screening; settings: Nakaseomyces glabratus, ATCC90030, read-out: IC50 against Candida glabrata
Method in brief: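 Tested alongside C. albicans ATCC 90028, C. krusei ATCC 6258, Cryptococcus neoformans ATCC 90113 and Aspergillus fumigatus ATCC 204305, following a previously described procedure. IC50 derived by curve fitting. Amphotericin B was the positive control.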

Structure (SMILES): C=C[C@]1(C)CC[C@H](C(C)(C)O[C@@H]2O[C@H](CO[C@@H]3OC[C@@H](O)[C@H](O)[C@H]3O)[C@@H](O)[C@H](O)[C@H]2O)O1 (relative stereo) [Compound 9, (3S, 6R) cis-linalool 3,6 oxide, O-β-D-xylopyranosyl-(1″→6′)-β-D-glucopyranoside]
IC50, trypanocidal activity against Trypanosoma brucei brucei [1]: 8.18 µg/mL (≈ 17.6 µM) | IC90, trypanocidal activity against Trypanosoma brucei brucei [1]: > 10 µg/mL

Structure (SMILES): C[C@@H]1O[C@@H](Oc2cc(O)c3c(=O)c(O)c(-c4ccc(O)c(O)c4)oc3c2)[C@H](O)[C@H](O)[C@H]1O [Compound 15, quercetin-7-O-α-L-rhamnopyranoside]
IC50, trypanocidal activity against Trypanosoma brucei brucei [1]: 9.02 µg/mL (≈ 20.1 µM) | IC90, trypanocidal activity against Trypanosoma brucei brucei [1]: > 10 µg/mL

IC50 against chloroquine-resistant (W2) Plasmodium falciparum ([2]; plasmodial LDH activity): 4.53 µg/mL (≈ 8.54 µM) | IC50 against chloroquine-sensitive (D6) Plasmodium falciparum ([3]; plasmodial LDH activity): 3.29 µg/mL (≈ 6.2 µM)
Structure (SMILES): COC(=O)C1(O)CC(O)C(OC(=O)/C=C/c2ccc(O)c(O)c2)C(OC(=O)/C=C/c2ccc(O)c(O)c2)C1 (centres unmarked) [Compound 20, 4,5-dicaffeoyl quinic acid methyl ester]
selectivity index (SI), ratio of VERO IC50 to W2 IC50 [2]: > 1 | selectivity index (SI), ratio of VERO IC50 to D6 IC50 [3]: > 1.4

Structure (SMILES): O=c1c(O)c(-c2ccc(O)c(O)c2)oc2cc(O)cc(O)c12 [Compound 16, quercetin]
IC50 [4]: 8.66 µg/mL (≈ 28.7 µM)

Structure (SMILES): NCCCC(N)(C(=O)O)C(F)F (centres unmarked) [DFMO, difluoromethylornithine, reference compound]
IC50, trypanocidal activity against Trypanosoma brucei brucei [1]: 2.30 µg/mL (≈ 12.6 µM) | IC90, trypanocidal activity against Trypanosoma brucei brucei [1]: 5.20 µg/mL (≈ 28.5 µM)

IC50 [4]: 0.34 µg/mL (≈ 0.368 µM)
Structure (SMILES): C[C@@H]1[C@H](O)[C@@H](C)/C=C/C=C/C=C/C=C/C=C/C=C/C=C/[C@H](O[C@@H]2O[C@H](C)[C@@H](O)[C@H](N)[C@@H]2O)C[C@@H]2O[C@](O)(C[C@@H](O)C[C@@H](O)[C@H](O)CC[C@@H](O)C[C@@H](O)CC(=O)O[C@H]1C)C[C@H](O)[C@H]2C(=O)O [AMB, amphotericin B, reference compound]

Structure (SMILES): CCN(CC)CCCC(C)Nc1ccnc2cc(Cl)ccc12 (centres unmarked) [chloroquine, reference compound]
selectivity index (SI), ratio of VERO IC50 to W2 IC50 [2]: > 2.1 | selectivity index (SI), ratio of VERO IC50 to D6 IC50 [3]: > 9
